In ChEMBL document CHEMBL1671655, “Anidulafungin is fungicidal and exerts a variety of postantifungal effects against Candida albicans, C. glabrata, C. parapsilosis, and C. krusei isolates” (2009):
Calls of active or inactive are those of the source. The rule behind the calls is not given here. Starred links: 1 amine or outer side, 2 acyl side, 3 side chain; linkers in the order of their positions; H or OH if unused. Positions of bridges follow the written chain, without caps; N, C: chain ends. Non-standard residues stand in square brackets, D forms with d. Residues, ends and D or L forms follow the SMILES beside them. *: point of attachment. pTerphenylCO(4''-OnC5H11) = CCCCCOc1ccc(-c2ccc(-c3ccc(C(=O)*)cc3)cc2)cc1; Orn(4R-OH,5R-OH) = O=C([C@H](C[C@@H](O)[C@@H](O)N[*:3])N[*:1])[*:2]; hTyr(3S-OH,4S-OH) = N[C@H](C(=O)O)[C@H](O)[C@@H](O)c1ccc(O)cc1; Pro(3S-OH,4S-Me) = C[C@H]1CN[C@H](C(=O)O)[C@H]1O; Hyp = O=C(O)[C@@H]1C[C@@H](O)CN1

Key:
Candida albicans [1] = experiment: Fungicidal activity against Candida albicans isolate 1 assessed as log reduction in bacterial count at MIC after 48 hrs by time-kill analysis; type: functional; settings: isolate 1, 48 h
Outline: (§1)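 Isolates subcultured twice on SDA, suspended to 0.5 McFarland, giving ~1 x 10^5 to 5 x 10^5 CFU/ml in MOPS-buffered RPMI 1640 (pH 7.0) with or without drug at multiples of MIC (MIC by CLSI M27-A3). Tubes shaken at 35°C with continuous drug. Sampled at 0–48 h, diluted 10-fold and plated on SDA; CFU counted after 48 h at 35°C. Run twice per isolate; means.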

Candida albicans [2] = experiment: Fungicidal activity against Candida albicans isolate 2 assessed as log reduction in bacterial count at 16 times MIC after 48 hrs by time-kill analysis; type: functional; settings: isolate 2, 48 h; outline: as §1
Candida albicans [3] = experiment: Fungicidal activity against Candida albicans isolate 2 assessed as log reduction in bacterial count at 4 times MIC after 48 hrs by time-kill analysis; type: functional; settings: isolate 2, 48 h; outline: as §1
Nakaseomyces glabratus [4] = experiment: Fungicidal activity against Candida glabrata isolate 1 assessed as log reduction in bacterial count at 16 times MIC after 48 hrs by time-kill analysis; type: functional; settings: isolate 1, 48 h; outline: as §1
Candida parapsilosis [5] = experiment: Fungicidal activity against Candida parapsilosis isolate 1 assessed as log reduction in bacterial count at 16 times MIC after drug exposure for 1 hr followed by washout measured after 48 hrs in the absence of drug by PAFE study; type: functional; settings: Lodderomyces parapsilosis
Outline: (§2)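 Starting inoculum ~1 x 10^5 to 5 x 10^5 CFU/ml in MOPS-buffered RPMI 1640 (pH 7.0) with drug at multiples of the CLSI M27-A3 MIC. After 1 h at 35°C, cells washed and centrifuged three times at 1,400 x g for 10 min, then resuspended in warm drug-free RPMI. Shaken at 35°C and plated on SDA at 0–48 h; CFU counted after 48 h. Run twice per isolate; means.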

Nakaseomyces glabratus [6] = experiment: Fungicidal activity against Candida glabrata isolate 1 assessed as log reduction in bacterial count at 4 times MIC after drug exposure for 1 hr followed by washout measured after 48 hrs in the absence of drug by PAFE study; type: functional; outline: as §2
Nakaseomyces glabratus [7] = experiment: Fungicidal activity against Candida glabrata isolate 2 assessed as log reduction in bacterial count at 16 times MIC after drug exposure for 1 hr followed by washout measured after 48 hrs in the absence of drug by PAFE study; type: functional; outline: as §2
Pichia kudriavzevii [8] = experiment: Antifungal activity against Candida krusei isolate ATCC 6258 assessed as time period for bacterial growth inhibition at 4 times MIC after 1 hr drug exposure; type: functional
Outline: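 Inoculum of about 1 x 10^5 to 5 x 10^5 CFU/ml in MOPS-buffered RPMI (pH 7.0), shaken at 35°C and exposed to drug for 1 h. Cells then washed and centrifuged three times and resuspended in drug-free warm RPMI. Samples plated on SDA at 0, 2, 4, 8, 12, 24 and 48 h, with CFU counted after 48 h at 35°C. Run twice per isolate; values are means.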

Nakaseomyces glabratus [9] = experiment: Increase in susceptibility to SDS in Candida glabrata isolate 1 assessed as cell wall damage at MIC after 1 hr relative to control; type: functional, organism-based
Outline: (§3)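 Cells recovered 8 h after a 1-h drug exposure were grown in YPD with 1% glucose to exponential phase and adjusted to OD599 0.1. Undiluted culture and 10-fold serial dilutions were spotted onto YPD plates containing SDS (0.01 to 0.04%), then incubated 72 h at 30°C. Growth compared with unexposed control cells; triplicate.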

Pichia kudriavzevii [10] = experiment: Increase in susceptibility to SDS in Candida krusei isolate ATCC 6258 assessed as cell wall damage at 4 times MIC after 1 hr relative to control; type: functional, organism-based; outline: as §3
Nakaseomyces glabratus [11] = experiment: Increase in susceptibility to SDS in Candida glabrata isolate 1 assessed as cell wall damage at 16 times MIC after 1 hr relative to control; type: functional, organism-based; outline: as §3
Candida parapsilosis [12] = experiment: Antifungal activity against Candida parapsilosis isolate A coincubated with mouse J774 macrophages assessed as macrophage induced bacterial cell killing at 4 times MIC (reference value: 19 +/- 9 %); type: functional
Candida parapsilosis [13] = experiment: Antifungal activity against Candida parapsilosis isolate 1 coincubated with mouse J774 macrophages assessed as macrophage induced bacterial cell killing at 4 times MIC (reference value: 22 +/- 12 %); type: functional

`CCCCCOc1ccc(-c2ccc(-c3ccc(C(=O)N[C@H]4C[C@@H](O)[C@@H](O)NC(=O)[C@@H]5[C@@H](O)[C@@H](C)CN5C(=O)[C@H]([C@@H](C)O)NC(=O)[C@H]([C@H](O)[C@@H](O)c5ccc(O)cc5)NC(=O)[C@@H]5C[C@@H](O)CN5C(=O)[C@H]([C@@H](C)O)NC4=O)cc3)cc2)cc1` [ANIDULAFUNGIN] ({pTerphenylCO(4''-OnC5H11)}-[Orn(4R-OH,5R-OH)]T[Hyp][hTyr(3S-OH,4S-OH)]T[Pro(3S-OH,4S-Me)]; lactam 1-C) was tested, and the log reduction (Candida albicans [1]) was 1.15 log CFU/ml, the log reduction (Candida albicans [2]) was 2.86 log CFU/ml and the log reduction (Candida albicans [3]) was 2.33 log CFU/ml. For the same molecule, the log reduction (Nakaseomyces glabratus [4]) was 3.44 log CFU/ml, the log reduction (Candida parapsilosis [5]) was 3.17 and the log reduction (Nakaseomyces glabratus [6]) was 2.81. The log reduction (Nakaseomyces glabratus [7]) was 2.92, the Time (Pichia kudriavzevii [8]) was 8 h and the Activity (Nakaseomyces glabratus [9]) was “Active”. For the same molecule, the Activity (Pichia kudriavzevii [10]) was “Active”, the Activity (Nakaseomyces glabratus [11]) was “Active” and the “inhibition (INH)” value (Candida parapsilosis [12]) was 42%. For the same molecule, the “inhibition (INH)” value (Candida parapsilosis [13]) was 27%.
